Calls of active or inactive are those of the source.
How the values were obtained:
[1] = test system: HUVEC; experiment: Effect on BIRC5 gene expression in serum-starved HUVEC after 6 hrs by microarray analysis relative to control; type: functional, Homo sapiens
Outline: (§1)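 Serum-starved confluent HUVEC treated with 2 μM compound or DMSO in 2.5% FBS for 6 h or 24 h; RNA hybridized to Illumina Human-HT12 arrays. Data background-corrected, vst-transformed and rsn-normalized. Differential probes called by moderated paired t-test (limma) at p < 0.05 and log2 fold change >|0.5| vs DMSO.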

[2] = test system: HUVEC; experiment: Effect on CDC20 gene expression in serum-starved HUVEC after 6 hrs by microarray analysis relative to control; type: functional, Homo sapiens; outline: as §1
[3] = test system: HUVEC; experiment: Effect on SLC30A7 gene expression in serum-starved HUVEC after 24 hrs by microarray analysis relative to control; type: functional, Homo sapiens
[4] = test system: HUVEC; experiment: Effect on ZAK gene expression in serum-starved HUVEC after 24 hrs by microarray analysis relative to control; type: functional, Homo sapiens
[5] = test system: HUVEC; experiment: Effect on HINT3 gene expression in serum-starved HUVEC after 24 hrs by microarray analysis relative to control; type: functional, Homo sapiens
Outline: (§2)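 Confluent, serum-starved HUVEC (pooled from 3–5 donors, passage ≤4) treated with 2 μM compound or vehicle with 2.5% FBS for 6 h or 24 h. Total RNA hybridized to Illumina Human-HT12 arrays. Data were background-corrected, vst-transformed and rsn-normalized. Hits called by moderated paired t-test versus DMSO-treated cells, p < 0.05 and log2 fold change >|0.5|.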

[6] = test system: HUVEC; experiment: Effect on ACACA gene expression in serum-starved HUVEC after 6 hrs by microarray analysis relative to control; type: functional, Homo sapiens; outline: as §1
[7] = test system: HUVEC; experiment: Effect on ACSS2 gene expression in serum-starved HUVEC after 6 hrs by microarray analysis relative to control; type: functional, Homo sapiens; outline: as §1
[8] = test system: HUVEC; experiment: Effect on ANTXR1 gene expression in serum-starved HUVEC after 6 hrs by microarray analysis relative to control; type: functional, Homo sapiens; outline: as §1
[9] = test system: HUVEC; experiment: Effect on CDKN3 gene expression in serum-starved HUVEC after 6 hrs by microarray analysis relative to control; type: functional, Homo sapiens; outline: as §1
[10] = test system: HUVEC; experiment: Effect on CTHRC1 gene expression in serum-starved HUVEC after 6 hrs by microarray analysis relative to control; type: functional, Homo sapiens; outline: as §2
[11] = test system: HUVEC; experiment: Effect on CXCL16 gene expression in serum-starved HUVEC after 6 hrs by microarray analysis relative to control; type: functional, Homo sapiens
Outline: (§3)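 Confluent serum-starved HUVEC (primary, pooled from 3–5 donors, passage ≤4) treated with 2 μM compound or DMSO vehicle in 2.5% FBS for 6 h or 24 h. Total RNA hybridized to Illumina Human-HT12 arrays, background-corrected, vst-transformed and rsn-normalized. Differential expression versus DMSO by moderated paired t-test (p < 0.05, |log2 fold change| > 0.5).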

[12] = test system: HUVEC; experiment: Effect on CYTL1 gene expression in serum-starved HUVEC after 6 hrs by microarray analysis relative to control; type: functional, Homo sapiens; outline: as §3
[13] = test system: HUVEC; experiment: Effect on FABP4 gene expression in serum-starved HUVEC after 6 hrs by microarray analysis relative to control; type: functional, Homo sapiens; outline: as §3
[14] = test system: HUVEC; experiment: Effect on HECW2 gene expression in serum-starved HUVEC after 6 hrs by microarray analysis relative to control; type: functional, Homo sapiens; outline: as §2
[15] = test system: HUVEC; experiment: Effect on KRT7 gene expression in serum-starved HUVEC after 6 hrs by microarray analysis relative to control; type: functional, Homo sapiens
[16] = test system: HUVEC; experiment: Effect on MVD gene expression in serum-starved HUVEC after 6 hrs by microarray analysis relative to control; type: functional, Homo sapiens
Outline: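 Serum-starved confluent HUVEC (pooled from 3–5 donors, passage ≤4) were treated with 2 μM compound or vehicle in 2.5% FBS for 6 h or 24 h, and total RNA was isolated. Hybridization was on Illumina Human-HT12. Data were processed with bgAdjust, vst and rsn normalization. Changes versus DMSO were called by moderated paired t-test at p < 0.05 and |log2 fold change| > 0.5.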

[17] = test system: HUVEC; experiment: Effect on RN7SK gene expression in serum-starved HUVEC after 6 hrs by microarray analysis relative to control; type: functional, Homo sapiens
[18] = test system: HUVEC; experiment: Effect on SCD gene expression in serum-starved HUVEC after 6 hrs by microarray analysis relative to control; type: functional, Homo sapiens
[19] = test system: HUVEC; experiment: Effect on SULF1 gene expression in serum-starved HUVEC after 6 hrs by microarray analysis relative to control; type: functional, Homo sapiens
[20] = test system: HUVEC; experiment: Effect on UACA gene expression in serum-starved HUVEC after 6 hrs by microarray analysis relative to control; type: functional, Homo sapiens
[21] = test system: HUVEC; experiment: Effect on UHRF1 gene expression in serum-starved HUVEC after 6 hrs by microarray analysis relative to control; type: functional, Homo sapiens
[22] = test system: HUVEC; experiment: Effect on ANGPT2 gene expression in serum-starved HUVEC after 24 hrs by microarray analysis relative to control; type: functional, Homo sapiens
Outline: (§4)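 Serum-starved confluent HUVEC (primary, pooled from 3–5 donors, passage ≤4) treated with 2 μM test compound or DMSO vehicle (working dilutions ≤0.1% v/v) in presence of 2.5% FBS for 6 h or 24 h; total RNA hybridized to Illumina Human-HT12 arrays; background correction, vst, rsn normalization; moderated paired t-test versus DMSO, thresholds p < 0.05 and log2 fold change >|0.5|.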

[23] = test system: HUVEC; experiment: Effect on AURKA gene expression in serum-starved HUVEC after 24 hrs by microarray analysis relative to control; type: functional, Homo sapiens; outline: as §3
[24] = test system: HUVEC; experiment: Effect on CD34 gene expression in serum-starved HUVEC after 24 hrs by microarray analysis relative to control; type: functional, Homo sapiens; outline: as §3
[25] = test system: HUVEC; experiment: Effect on CDCA8 gene expression in serum-starved HUVEC after 24 hrs by microarray analysis relative to control; type: functional, Homo sapiens; outline: as §4
[26] = test system: HUVEC; experiment: Effect on ESM1 gene expression in serum-starved HUVEC after 24 hrs by microarray analysis relative to control; type: functional, Homo sapiens; outline: as §3
[27] = test system: HUVEC; experiment: Effect on FAM212A gene expression in serum-starved HUVEC after 24 hrs by microarray analysis relative to control; type: functional, Homo sapiens; outline: as §4
[28] = test system: HUVEC; experiment: Effect on HLA-DMA gene expression in serum-starved HUVEC after 24 hrs by microarray analysis relative to control; type: functional, Homo sapiens
[29] = test system: HUVEC; experiment: Effect on HLA-DRB4 gene expression in serum-starved HUVEC after 24 hrs by microarray analysis relative to control; type: functional, Homo sapiens
[30] = test system: HUVEC; experiment: Effect on RNU4ATAC gene expression in serum-starved HUVEC after 24 hrs by microarray analysis relative to control; type: functional, Homo sapiens
[31] = test system: HUVEC; experiment: Effect on SMC4 gene expression in serum-starved HUVEC after 24 hrs by microarray analysis relative to control; type: functional, Homo sapiens
[32] = test system: HUVEC; experiment: Effect on SULT1C4 gene expression in serum-starved HUVEC after 24 hrs by microarray analysis relative to control; type: functional, Homo sapiens
[33] = test system: HUVEC; experiment: Effect on TMEM154 gene expression in serum-starved HUVEC after 24 hrs by microarray analysis relative to control; type: functional, Homo sapiens
[34] = Upregulation of MSMO1 gene expression in serum-starved HUVEC at 2 uM after 24 hrs by qRT-PCR analysis; type: functional, cell-based; settings: Homo sapiens
[35] = Downregulation of CCNA2 gene expression in serum-starved HUVEC at 2 uM after 24 hrs by qRT-PCR analysis; type: functional, cell-based; settings: Homo sapiens
Outline: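 Serum-starved confluent HUVEC treated with 2 μM compound or vehicle in 2.5% FBS for 24 h. Total RNA isolated and qRT-PCR run in triplicate (95 °C 5 min; 40 cycles of 95 °C 5 s, 58 °C 20 s, 72 °C 5 s), normalized to RPS18S. Fold change vs control, n = 3.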

SMILES: COc1ccc(Cn2nc(-c3ccccc3)c3cc(Cl)nc(N4CCNCC4)c32)cc1
- fold change (FC) [1]: 0.0293
- fold change (FC) [2]: 0.127
- log2FC [3]: 0.0778
- log2FC [4]: 0.0198

SMILES: COc1ccc(Cn2nc(-c3ccccc3)c3cc(Nc4ccc(N5CCN(C)CC5)cc4)nc(N4CCNCC4)c32)cc1
- log2FC [5]: 0.6699

SMILES: COc1ccc(Cn2nc(-c3ccccc3)c3cc(Nc4ccc(N5CCN(C)CC5)cc4)nc(N4CCN(C)CC4)c32)cc1
- fold change (FC) [6]: 0.1305
- fold change (FC) [7]: 0.2037
- fold change (FC) [8]: 0.1452
- log2FC [9]: -0.0153
- log2FC [10]: -0.0221
- fold change (FC) [11]: 0.5236
- fold change (FC) [12]: 0.0261
- fold change (FC) [13]: 0.3036
- fold change (FC) [14]: 0.4559
- fold change (FC) [15]: 0.2295
- fold change (FC) [16]: 0.3962
- log2FC [17]: -0.8368
- log2FC [18]: 0.7444
- log2FC [19]: 0.5151
- fold change (FC) [20]: 0.2427
- fold change (FC) [21]: 0.012
- fold change (FC) [22]: 0.5736
- fold change (FC) [23]: -0.6725
- fold change (FC) [24]: 0.5547
- fold change (FC) [25]: -0.8847
- fold change (FC) [26]: 0.8252
- fold change (FC) [27]: 0.5468
- fold change (FC) [28]: -0.8514
- log2FC [29]: -0.7509
- log2FC [30]: -0.0618
- log2FC [31]: -0.5117
- log2FC [32]: 0.5208
- log2FC [33]: 0.8028
- Activity [34]: Active
- Activity [35]: Active

Reference: ChEMBL document CHEMBL3856209, “Novel pyrazolopyridine derivatives as potential angiogenesis inhibitors: Synthesis, biological evaluation and transcriptome-based mechanistic analysis” (Eur J Med Chem, 2016)
